According to ChEMBL document CHEMBL4196093, “Small-Molecule Activator of UNC-51-Like Kinase 1 (ULK1) That Induces Cytoprotective Autophagy for Parkinson's Disease Treatment” (J Med Chem, 2018):

Columns and labels:
[1] = target: T1, Serine/threonine-protein kinase ULK1 (Homo sapiens) (UniProt O75385); experiment: Induction of ULK1-mediated autophagy in human SH-SY5Y cells at 1 uM after 6 hrs by MDC-staining based flow cytometric analysis relative to control; type: cell-based
T1 sequence (whole entry): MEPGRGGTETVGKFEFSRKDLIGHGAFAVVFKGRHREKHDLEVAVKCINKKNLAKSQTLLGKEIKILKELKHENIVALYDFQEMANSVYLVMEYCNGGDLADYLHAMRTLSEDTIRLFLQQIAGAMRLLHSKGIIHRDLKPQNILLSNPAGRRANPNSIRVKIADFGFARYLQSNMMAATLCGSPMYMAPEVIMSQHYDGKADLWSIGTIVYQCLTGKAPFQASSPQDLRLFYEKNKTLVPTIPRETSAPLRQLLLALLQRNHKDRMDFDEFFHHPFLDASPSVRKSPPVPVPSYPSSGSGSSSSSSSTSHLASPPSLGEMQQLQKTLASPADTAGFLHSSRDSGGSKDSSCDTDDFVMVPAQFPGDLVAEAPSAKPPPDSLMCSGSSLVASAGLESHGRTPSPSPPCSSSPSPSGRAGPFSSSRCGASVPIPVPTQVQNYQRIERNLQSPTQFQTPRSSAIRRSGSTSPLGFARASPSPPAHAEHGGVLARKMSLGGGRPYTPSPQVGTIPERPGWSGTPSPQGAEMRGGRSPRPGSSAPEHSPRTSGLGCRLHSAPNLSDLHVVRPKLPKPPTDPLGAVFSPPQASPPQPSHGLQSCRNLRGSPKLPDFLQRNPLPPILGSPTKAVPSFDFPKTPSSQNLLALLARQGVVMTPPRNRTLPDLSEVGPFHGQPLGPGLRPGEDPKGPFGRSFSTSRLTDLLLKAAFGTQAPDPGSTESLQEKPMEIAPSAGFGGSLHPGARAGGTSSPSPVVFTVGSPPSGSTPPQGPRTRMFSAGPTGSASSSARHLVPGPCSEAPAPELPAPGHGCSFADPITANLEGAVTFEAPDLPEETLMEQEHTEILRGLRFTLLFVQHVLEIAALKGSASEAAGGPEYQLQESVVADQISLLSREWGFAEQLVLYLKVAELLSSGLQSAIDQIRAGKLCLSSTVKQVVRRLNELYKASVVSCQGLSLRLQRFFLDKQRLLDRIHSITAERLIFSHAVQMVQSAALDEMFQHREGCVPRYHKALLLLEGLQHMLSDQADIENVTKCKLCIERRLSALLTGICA
Procedure, shortened: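 Autophagy scored as percentage of MDC-positive SH-SY5Y cells by flow cytometry after 1 µM compound; mean ± SEM.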

[2] = target: T1, Serine/threonine-protein kinase ULK1 (Homo sapiens); experiment: Induction of human recombinant N-terminal GST tagged-ULK1 (1 to 649 residues) kinase activity expressed in baculovirus infected insect Sf9 cells at 100 nM using MBP as substrate after 60 mins by ADP-glo assay relative to control
Procedure, shortened: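 Recombinant human ULK1 (10 ng) with MBP (0.1 µg/µl)/10 µM ATP and compound at 100 nM in 40 mM Tris pH 7.5, 20 mM MgCl2, 50 µM DTT, 0.1 mg/ml BSA. Incubated 60 min at room temperature; ADP-Glo luminescence read. Three independent experiments, mean ± SEM.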

Row | SMILES | Activity [1] [%] | Activity [2] [%]
1 | Cc1ccccc1NC(=O)[C@H](NC(=O)Nc1cccc(Cl)c1)c1ccccc1 | 27.4 | 156
2 | O=C(Nc1ccccc1Cl)N[C@@H](C(=O)Nc1cc(F)ccc1F)c1ccccc1 | 19.6 | 144
3 | O=C(Nc1cccc(Cl)c1)N[C@@H](C(=O)Nc1cccc(Br)c1)c1ccccc1 | 24.1 | 152
4 | Cc1ccccc1NC(=O)[C@H](NCCc1cc(Cl)ccc1O)c1ccccc1 | 15.3 | 146
5 | C[C@@H](NC(=O)[C@H](NC(=S)Nc1ccccc1)c1ccccc1)c1ccccc1 | 32.2 | 169
6 | O=C(Nc1cc(F)ccc1F)[C@H](NC(=S)Nc1ccccc1)c1ccccc1 | 39.4 | 197
7 | O=C(Nc1ccccc1Cl)N[C@@H](C(=O)Nc1cccc(Br)c1)c1ccccc1 | 26.3 | 161
8 | O=C(Nc1ccc(F)cc1F)[C@H](NCCc1ccc(Cl)c(Cl)c1)c1ccccc1 | 31.4 | 174
9 | O=C(Nc1ccc(F)cc1F)[C@H](NCCc1ccc(O)cc1)c1ccccc1 | 32.1 | 198
10 | Cc1ccccc1NC(=O)[C@H](NC(=O)Nc1ccc(C(F)(F)F)cc1)c1ccccc1 | 38.4 | 183
11 | O=C(Nc1cccc(Br)c1)[C@H](NC(=S)Nc1cc(C(F)(F)F)cc(C(F)(F)F)c1)c1ccccc1 | 39.6 | 217
12 | C[C@@H](NC(=O)[C@H](NC(=O)Nc1ccc(C(F)(F)F)cc1)c1ccccc1)c1ccccc1 | 38.3 | 209
13 | O=C(Nc1ccc(C(F)(F)F)cc1)N[C@@H](C(=O)Nc1cccc(Br)c1)c1ccccc1 | 33.6 | 179
14 | O=C(Nc1cccc2ccccc12)N[C@@H](C(=O)Nc1cc(F)ccc1F)c1ccccc1 | 22.3 | 151
15 | O=C(Nc1cccc2ccccc12)N[C@@H](C(=O)Nc1cccc(Br)c1)c1ccccc1 | 24.6 | 150
16 | COc1ccc(CCNC(=S)N[C@@H](C(=O)Nc2cc(C(F)(F)F)cc(C(F)(F)F)c2)c2ccccc2)cc1OC | 39 | 184
17 | O=C(Nc1ccc(F)cc1F)[C@H](NCCc1cccc2ccccc12)c1ccccc1 | 26.2 | 168
18 | COc1ccc(CCN[C@@H](C(=O)Nc2ccc(F)cc2F)c2ccccc2)cc1OC | 22.4 | 151
19 | C[C@@H](NC(=O)[C@H](NC(=O)Nc1cccc2ccccc12)c1ccccc1)c1ccccc1 | 19.6 | 149
20 | O=C(Nc1cccc(Cl)c1)N[C@@H](C(=O)Nc1cc(F)ccc1F)c1ccccc1 | 24.7 | 159
21 | O=C(Nc1cccc(Br)c1)[C@H](NC(=S)Nc1ccccc1)c1ccccc1 | 32.9 | 176
22 | Cc1ccccc1NC(=O)[C@H](NCCc1ccc(Cl)c(Cl)c1)c1ccccc1 | 20.3 | 153
23 | COc1ccc(CCNC(=O)N[C@@H](C(=O)Nc2cccc(Cl)c2)c2ccccc2)cc1OC | 31.1 | 168
24 | Cc1ccccc1NC(=O)[C@H](NC(=O)Nc1c(C)cccc1C)c1ccccc1 | 24.2 | 149
25 | C[C@@H](NC(=O)[C@H](NC(=O)Nc1ccccc1Cl)c1ccccc1)c1ccccc1 | 19.3 | 158
26 | Cc1cccc(C)c1NC(=O)N[C@@H](C(=O)Nc1cc(F)ccc1F)c1ccccc1 | 24.9 | 147

The remaining lines, values ahead:

Row | Activity [1] [%] | Activity [2] [%] | SMILES
27 | 19.2 | 145 | COc1ccc(NC(=O)N[C@@H](C(=O)N[C@H](C)c2ccccc2)c2ccccc2)cc1
28 | 34.9 | 174 | Cc1ccc(NC(=O)N[C@@H](C(=O)Nc2ccccc2C)c2ccccc2)cc1
29 | 9.99 | 143 | CN1CCN(CC(OC(=O)Cc2ccccn2)c2ccccc2)CC1 (centres undefined)
30 | 11.6 | 162 | COc1ccc(N2CCN(CC(OC(=O)c3cccc(C(F)(F)F)c3)c3ccccc3)CC2)cc1 (centres undefined)
31 | 11.4 | 159 | CN1CCN(CC(OC(=O)c2cccc(Br)c2)c2ccccc2)CC1 (centres undefined)
32 | 12.5 | 181 | CN1CCN(CC(OC(=O)c2ccc3ncccc3c2)c2ccccc2)CC1 (centres undefined)
33 | 9.59 | 156 | CN1CCN(CC(OC(=O)c2ccccc2)c2ccccc2)CC1 (centres undefined)
34 | 28.6 | 157 | COc1ccc(NC(=O)N[C@@H](C(=O)Nc2cccc(Br)c2)c2ccccc2)cc1
35 | 10 | 151 | CN1CCN(CC(OC(=O)c2ccccc2C(F)(F)F)c2ccccc2)CC1 (centres undefined)
36 | 9.2 | 147 | COc1ccc(N2CCN(CC(OC(=O)c3ccc(-c4ccccc4)cc3)c3ccccc3)CC2)cc1 (centres undefined)
37 | 16.2 | 144 | Cc1cccc(C)c1NC(=O)N[C@@H](C(=O)N[C@H](C)c1ccccc1)c1ccccc1
38 | 21.1 | 141 | COc1ccc(NC(=O)[C@H](NC(=O)NCCc2ccc(OC)c(OC)c2)c2ccccc2)cc1
39 | 20.9 | 139 | COc1ccc(CCNC(=O)N[C@@H](C(=O)Nc2cccc3ccccc23)c2ccccc2)cc1OC
40 | 13.4 | 163 | COc1ccc(N2CCN(CC(OC(=O)c3cccc(Cl)c3)c3ccccc3)CC2)cc1 (centres undefined)
41 | 16.2 | 140 | COc1cccc(CCN[C@@H](C(=O)Nc2ccccc2C)c2ccccc2)c1
42 | 30.4 | 158 | COc1ccc(NC(=O)N[C@@H](C(=O)Nc2ccccc2C)c2ccccc2)cc1
43 | 20.2 | 149 | CN(C)c1ccc(CCN[C@@H](C(=O)Nc2ccc(F)cc2F)c2ccccc2)cc1
44 | 33.5 | 163 | COc1ccc(CCNC(=O)N[C@@H](C(=O)Nc2ccc(C(F)(F)F)cc2)c2ccccc2)cc1OC

Row | Activity [1] [%] | Activity [2] [%] | SMILES
45 | 36.7 | 170 | COc1ccc(CCNC(=S)N[C@@H](C(=O)Nc2ccccc2)c2ccccc2)cc1OC
46 | 11.8 | 150 | COc1ccc(N2CCN(CC(OC(=O)c3ccc(Cl)cc3Cl)c3ccccc3)CC2)cc1 (centres undefined)
47 | 24.3 | 148 | COc1ccc(CCNC(=O)N[C@@H](C(=O)Nc2ccc(C)cc2)c2ccccc2)cc1OC
48 | 8.56 | 141 | COc1ccc(N2CCN(CC(OC(=O)c3cccc(C)c3)c3ccccc3)CC2)cc1 (centres undefined)
49 | 24 | 153 | Cc1ccc(NC(=O)N[C@@H](C(=O)Nc2cc(F)ccc2F)c2ccccc2)cc1
50 | 23.2 | 144 | COc1ccc(CCNC(=O)N[C@@H](C(=O)Nc2c(C)cccc2C)c2ccccc2)cc1OC
51 | 16.6 | 142 | Cc1ccccc1NC(=O)[C@H](NCCc1ccc([N+](=O)[O-])cc1)c1ccccc1
52 | 13.5 | 143 | Cc1ccccc1NC(=O)[C@H](NCCc1ccc(N(C)C)cc1)c1ccccc1
53 | 11.1 | 168 | COc1ccc(N2CCN(CC(OC(=O)c3ccc(F)cc3)c3ccccc3)CC2)cc1 (centres undefined)
54 | 20.6 | 148 | COc1cccc(CCN[C@@H](C(=O)Nc2ccc(F)cc2F)c2ccccc2)c1
55 | 25.4 | 147 | Cc1ccc(NC(=O)N[C@@H](C(=O)Nc2cccc(Br)c2)c2ccccc2)cc1
56 | 16.6 | 148 | Cc1ccc(NC(=O)N[C@@H](C(=O)N[C@H](C)c2ccccc2)c2ccccc2)cc1
57 | 18.1 | 147 | COc1ccc(CCN[C@@H](C(=O)Nc2ccccc2C)c2ccccc2)cc1OC
58 | 24.5 | 164 | Cc1ccccc1NC(=O)[C@H](NCCc1ccc(F)cc1)c1ccccc1
59 | 13.8 | 139 | Cc1ccc(CCN[C@@H](C(=O)Nc2ccccc2C)c2ccccc2)cc1
60 | 14.2 | 171 | COc1ccc(N2CCN(CC(OC(=O)c3ccc(C(F)(F)F)cc3)c3ccccc3)CC2)cc1 (centres undefined)
61 | 4.51 | 139 | COc1ccc(N2CCN(CC(OC(=O)c3ccc(C)cc3)c3ccccc3)CC2)cc1 (centres undefined)
62 | 11.2 | 155 | COc1ccc(C(=O)OC(CN2CCN(c3ccc(OC)cc3)CC2)c2ccccc2)cc1 (centres undefined)
